Laboratory results from PubChem BioAssay.
Calls of active or inactive are those of the source. Rule as the data show it, unless noted: active = inhibition above about 30%; inactive = the rest.

Tests used:
[1] = reducers of endogenous Her2 protein level, primary screen, SKBR3 breast tumor cells, AlphaScreen, ATP viability (AID 461;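 active = Her2 level under about 52% in both replicate screens, with viability over 70% of control, limit read from the data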;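 as to Her2 level: lower value means less Her2 protein in the cells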;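 as to viability: percent of carrier control wells set as 100% viability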); settings: 18-24 h, measured here: SKBR3 viability, ATP luminescence, at 10 µM
[2] = target: Receptor tyrosine-protein kinase erbB-2 (Homo sapiens) (UniProt P04626); experiment: as above; settings: 18-24 h, at 10 µM, stronger effect = lower value
Chain of Receptor tyrosine-protein kinase erbB-2 (Homo sapiens) (P04626 whole entry, looked up): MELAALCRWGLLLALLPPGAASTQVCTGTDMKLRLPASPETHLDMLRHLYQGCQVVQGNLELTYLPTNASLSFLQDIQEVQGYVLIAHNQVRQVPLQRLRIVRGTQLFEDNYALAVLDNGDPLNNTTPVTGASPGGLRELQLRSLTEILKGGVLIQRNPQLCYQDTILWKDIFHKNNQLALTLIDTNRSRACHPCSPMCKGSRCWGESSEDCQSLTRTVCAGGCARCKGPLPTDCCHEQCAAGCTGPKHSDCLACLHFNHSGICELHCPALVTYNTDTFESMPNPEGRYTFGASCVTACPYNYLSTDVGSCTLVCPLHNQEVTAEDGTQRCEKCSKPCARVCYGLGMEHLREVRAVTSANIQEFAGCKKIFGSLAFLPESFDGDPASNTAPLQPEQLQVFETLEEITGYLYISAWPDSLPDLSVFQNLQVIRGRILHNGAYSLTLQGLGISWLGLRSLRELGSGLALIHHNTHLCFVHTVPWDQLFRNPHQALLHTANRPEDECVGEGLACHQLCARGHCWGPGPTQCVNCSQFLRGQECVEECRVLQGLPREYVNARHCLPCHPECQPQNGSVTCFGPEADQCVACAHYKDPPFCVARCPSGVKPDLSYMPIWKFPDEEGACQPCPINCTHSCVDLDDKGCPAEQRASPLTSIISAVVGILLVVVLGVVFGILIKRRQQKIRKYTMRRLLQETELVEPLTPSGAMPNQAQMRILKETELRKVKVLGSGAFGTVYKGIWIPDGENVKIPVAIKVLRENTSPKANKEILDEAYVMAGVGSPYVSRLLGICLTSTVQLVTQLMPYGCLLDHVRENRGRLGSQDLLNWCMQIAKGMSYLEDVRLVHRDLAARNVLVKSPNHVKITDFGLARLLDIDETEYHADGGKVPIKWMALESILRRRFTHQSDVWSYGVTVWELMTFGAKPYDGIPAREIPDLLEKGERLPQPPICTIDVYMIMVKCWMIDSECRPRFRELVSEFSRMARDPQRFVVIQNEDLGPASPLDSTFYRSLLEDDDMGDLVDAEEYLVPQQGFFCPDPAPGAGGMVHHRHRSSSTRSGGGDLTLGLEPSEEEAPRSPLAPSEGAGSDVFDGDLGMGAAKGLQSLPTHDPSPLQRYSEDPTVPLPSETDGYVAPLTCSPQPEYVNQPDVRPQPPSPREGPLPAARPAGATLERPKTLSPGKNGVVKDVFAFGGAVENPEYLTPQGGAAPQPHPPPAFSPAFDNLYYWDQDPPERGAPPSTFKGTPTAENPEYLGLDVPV

[3] = SK-BR-3 cell growth inhibitors, pilot screen, 24 h, human (AID 572;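 active = viability at or below 10% of carrier control in both of two separate runs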;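 also: compound exposure lasted between 18 and 24 h rather than exactly 24 h; 100% = carrier-treated control wells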); settings: SK-BR-3 viability, CellTiter-Glo luminescence, at 10 µM, stronger effect = lower value
[4] = HUVEC growth inhibition – cell-based, human, primary screen (AID 575;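 active = viability at or below 30% in both replicate assays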;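 also: 100% = median of untreated cell wells with 0.1% DMSO on each plate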); settings: HUVEC proliferation, CellTiter-Glo luminescence, 72 h; at 10 µM; stronger effect = lower value
Method in brief: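 Assay system: Primary human umbilical vein endothelial cells | Quantity: 1250 cells per well | Medium: Supplemented EBM, 2% fetal bovine serum | Detection: CellTiter-Glo luminescence measuring cellular ATP | Read-out: % viability vs DMSO wells | Plate: Collagen-coated 384-well format | Times: 72 h exposure, 37 °C, 5% CO2, 30 min RT equilibration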

[5] = growth inhibitors of H69AR lung tumor, primary screen, human, duplicate replicates (AID 580;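 active = viability at or under a set limit in both replicates, limit being median viability minus 3 SD, cut at about 48% in these data, passing the limit was not always enough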;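 also: 100% = mean luminescence of untreated wells and 0% = no signal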); settings: H69AR lung tumor cells viability, ATP luminescence, 72 h; at 10 µM; stronger effect = lower value
[6] = reversal of MRP1-mediated doxorubicin resistance, pilot screen, H69AR cells, doxorubicin co-treatment (AID 601;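 active = viability loss from added drug above about 55%, and viability with drug at most 40%, in both replicates, limit read from the data, passing the limit was not always enough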); settings: CellTiter-Glo, 72 h, at 10 µM; for differential viability (reversal): stronger effect = higher value
[7] = 384-well plate pilot, post-Golgi transport modulator project, inhibition of yeast transport mutant growth (AID 636; in the data active = inhibition above about 31%); settings: absorbance 615 nm, about 18 h, stronger effect = higher value
[8] = growth suppression of yeast trafficking mutant, preliminary HTS, modulators of trafficking downstream of Golgi apparatus project, 1536-format plate, OD 615 nm (AID 637); settings: yeast transport mutant growth, absorbance 615 nm, 18 h; stronger effect = higher value
[9] = H69AR cells + 2 uM doxorubicin, measured here: viability with 2 uM doxorubicin, stronger effect = lower value
[10] = H69AR cells, compound alone cytotoxicity

| Compound | viability [1] | Her2 level [2] | viability [3] | viability [4] | viability [5] | differential viability (reversal) ([6]; H69AR cells + 2 uM doxorubicin) | viability [6, 9] | viability [6, 10] | inhibition [7] | inhibition [8] |
| --- | --- | --- | --- | --- | --- | --- | --- | --- | --- | --- |
| Cc1ccc(F)cc1NC(=O)Cc1nn(C)c(=O)c2ccccc12 | 96.5% | 74.5% (inactive) | 96.5% (inactive) | 74.1% (inactive) | 93.4% (inactive) | 15.8% (inactive) | 77.6% | 93.4% | -0.66% (inactive) | -0.16% (inactive) |
| O=C(Oc1ccc(Cl)cc1N1C(=O)CCC1=O)c1ccco1 | 96.5% | 74% (inactive) | 96.5% (inactive) | 78% (inactive) | 90.9% (inactive) | 3.6% (inactive) | 87.3% | 90.9% | -3.65% (inactive) | 2.46% (inactive) |
| CCOC(=O)c1ccc(COC(=O)CCc2nc3ccccc3[nH]c2=O)o1 | 92% | 96.5% (inactive) | 92% (inactive) | 100% (inactive) | 92.1% (inactive) | -4.18% (inactive) | 96.2% | 92.1% | -1.32% (inactive) | 5.08% (inactive) |
| CCS(=O)(=O)NCCc1cc2c(OC)ccc(OC)c2[nH]c1=O | 95.5% | 88.5% (inactive) | 95.5% (inactive) | 106% (inactive) | 98.8% (inactive) | 12.1% (inactive) | 86.8% | 98.8% | -9.45% (inactive) | 0.48% (inactive) |
| COCC(=O)N(Cc1ccc(OC)cc1)Cc1nc2ccccc2c(=O)[nH]1 | 126% | 108% (inactive) | 126% (inactive) | 83.6% (inactive) | 86.2% (inactive) | -13.9% (inactive) | 100% | 86.2% | -5.66% (inactive) | 5% (inactive) |
| Cc1cccc(N2C(=O)CC(Sc3nc(C)c4c(n3)CCCC4)C2=O)c1 (stereo not given) | 80.5% | 128% (inactive) | 80.5% (inactive) | 102% (inactive) | 90.3% (inactive) | -0.055% (inactive) | 90.3% | 90.3% | -0.27% (inactive) | 27.5% (inactive) |
| CCNC(=O)N(C)c1nncnc1C(=O)NC | 85% | 88% (inactive) | 85% (inactive) | 89.8% (inactive) | 95.8% (inactive) | 6.2% (inactive) | 89.6% | 95.8% | -3.6% (inactive) | 5.57% (inactive) |
| CCOC(=O)N1CCN(C(=O)COc2ccc(S(=O)(=O)NC3CCCCC3)cc2C)CC1 | 112% | 110% (inactive) | 112% (inactive) | 80.9% (inactive) | 98.9% (inactive) | 0.31% (inactive) | 98.5% | 98.9% | -0.4% (inactive) | -1.31% (inactive) |
| COC(=O)C1=C(C)C(c2cccs2)NC(=O)N1C (stereo not given) | 92.5% | 86.5% (inactive) | 92.5% (inactive) | 102% (inactive) | 95.3% (inactive) | 10.1% (inactive) | 85.2% | 95.3% | -6.13% (inactive) | 1.48% (inactive) |
| COc1ccc(-c2noc(CN3CCC(Cc4ccccc4)CC3)n2)cc1 | 94% | 112% (inactive) | 94% (inactive) | 87.5% (inactive) | 93.5% (inactive) | 4.6% (inactive) | 88.9% | 93.5% | -4.8% (inactive) | -3.39% (inactive) |
| COc1cc(NC(=O)Cc2cccs2)ccc1-n1cnnn1 | 97% | 95.5% (inactive) | 97% (inactive) | 97% (inactive) | 102% (inactive) | 7.88% (inactive) | 94.4% | 102% | -6.13% (inactive) | 1.29% (inactive) |
| CC(C)(C)n1ncc2c(=O)n(CC(=O)NCCc3ccccc3)cnc21 | 88% | 108% (inactive) | 88% (inactive) | 107% (inactive) | 90.9% (inactive) | -4.92% (inactive) | 95.8% | 90.9% | 0.92% (inactive) | -6.13% (inactive) |
| COCCn1c(COc2ccc(Cl)cc2)nnc1SCC(N)=O | 85.5% | 84.5% (inactive) | 85.5% (inactive) | 98.8% (inactive) | 109% (inactive) | 18.1% (inactive) | 90.8% | 109% | -5.41% (inactive) | 2.54% (inactive) |
| COC(=O)c1ccccc1S(=O)(=O)N(CCCN1CCOCC1)Cc1cccs1 | 111% | 110% (inactive) | 111% (inactive) | 91.8% (inactive) | 89.2% (inactive) | -0.97% (inactive) | 90.2% | 89.2% | -1.45% (inactive) | 5.4% (inactive) |
| Nn1c(SCC(=O)Nc2ccc(Oc3ccccc3)cc2)nnc1C1CC1 | 98.5% | 100% (inactive) | 98.5% (inactive) | 69.1% (inactive) | 75.7% (inactive) | -9.75% (inactive) | 85.4% | 75.7% | -5.6% (inactive) | -12.1% (inactive) |
| COc1ccc(C2/C(=C(/O)c3ccccc3)C(=O)C(=O)N2C)cc1 (stereo not given) | 102% | 83.5% (inactive) | 102% (inactive) | 107% (inactive) | 101% (inactive) | 3% (inactive) | 98.1% | 101% | -7.84% (inactive) | 1.97% (inactive) |
| COCCNS(=O)(=O)c1cc(F)ccc1OC | 90% | 99.5% (inactive) | 90% (inactive) | 95.1% (inactive) | 103% (inactive) | 5.13% (inactive) | 97.6% | 103% | -4.32% (inactive) | -5.74% (inactive) |
| Cc1ccc(NC2=NC(c3ccccc3)n3c(nc(C)cc3=O)N2)cc1 (stereo not given) | 86.5% | 82% (inactive) | 86.5% (inactive) | 93.5% (inactive) | 88.5% (inactive) | 11.3% (inactive) | 77.2% | 88.5% | -2.11% (inactive) | 2.55% (inactive) |
| CCN(CC)S(=O)(=O)c1ccc(NC2c3ccccc3C(=O)N2CCN2CCOCC2)cc1 (stereo not given) | 101% | 105% (inactive) | 101% (inactive) | 85.2% (inactive) | 87% (inactive) | 10.8% (inactive) | 76.2% | 87% | -1.54% (inactive) | -0.83% (inactive) |
| COc1ccccc1OC(=O)c1ccc2nsnc2c1 | 110% | 89% (inactive) | 110% (inactive) | 91.8% (inactive) | 100% (inactive) | 11.6% (inactive) | 88.4% | 100% | -8.16% (inactive) | -6.55% (inactive) |
| COc1cccc(CN(C)CC(=O)NC(=O)NCc2ccco2)c1 | 106% | 100% (inactive) | 106% (inactive) | 92.7% (inactive) | 84.7% (inactive) | 5.36% (inactive) | 79.4% | 84.7% | 0.92% (inactive) | 21.4% (inactive) |
| Cc1cc(C)c(Cn2c(=O)n(CCCC(=O)NCc3ccco3)c(=O)c3ccccc32)c(C)c1 | 99% | 97.5% (inactive) | 99% (inactive) | 89.4% (inactive) | 94.9% (inactive) | 11.4% (inactive) | 83.5% | 94.9% | -1.45% (inactive) | 9.18% (inactive) |
| Cc1noc(C)c1S(=O)(=O)Nc1c(C)n(C)n(-c2ccccc2)c1=O | 108% | 99% (inactive) | 108% (inactive) | 104% (inactive) | 98.4% (inactive) | 8.05% (inactive) | 90.3% | 98.4% | -5.13% (inactive) | -1.11% (inactive) |
| CCOc1ccc(OCc2ccc(C(=O)Nc3cccc(C)n3)o2)cc1 | 101% | 85% (inactive) | 101% (inactive) | 84.1% (inactive) | 93.4% (inactive) | 6.08% (inactive) | 87.3% | 93.4% | -1.58% (inactive) | -1.61% (inactive) |
| CC(=O)C1=C(O)C(=O)N(Cc2ccco2)C1c1ccc(F)cc1 (stereo not given) | 102% | 110% (inactive) | 102% (inactive) | 123% (inactive) | 109% (inactive) | 8.52% (inactive) | 100% | 109% | 1.07% (inactive) | -5% (inactive) |
| O=C1CCCC(O)=C1C=Nc1ccc2c(c1)oc1ccccc12 | 102% | 101% (inactive) | 102% (inactive) | 63.7% (inactive) | 88.7% (inactive) | -11.3% (inactive) | 100% | 88.7% | -5.87% (inactive) | 1.11% (inactive) |
| O=C(c1cccc(Cl)c1)N1CCN(Cc2ccncc2)CC1 | 92% | 96.5% (inactive) | 92% (inactive) | 96.2% (inactive) | 105% (inactive) | 9.47% (inactive) | 95.8% | 105% | -0.27% (inactive) | 6.89% (inactive) |
| CCOC(=O)c1[nH]c(C)c(C(=O)NCC2CCCO2)c1C (stereo not given) | 99% | 92% (inactive) | 99% (inactive) | 108% (inactive) | 101% (inactive) | 9.65% (inactive) | 91.3% | 101% | -2.47% (inactive) | -0.32% (inactive) |
| Cc1c(NC(=O)C2(c3ccccc3)CCOCC2)c(=O)n(-c2ccccc2)n1C | 92.5% | 92% (inactive) | 92.5% (inactive) | 113% (inactive) | 93.6% (inactive) | -3.73% (inactive) | 97.3% | 93.6% | -3.07% (inactive) | -4.76% (inactive) |
